Test results: ChEMBL document CHEMBL3259569 (J Med Chem, 2014)
pIC50: −log10 of the molar value. Activity calls are given as the source filed them. No cut-off for these calls is given here.

Tested on: HCT-116
Test: Cytotoxicity against human HCT116 cells by MTT assay
Assay type: functional, cell-based
Conditions: not given

Compound | pIC50
O=C(/C=C/c1ccc(S(=O)(=O)N2CCc3cccnc32)cc1)NO | 5.76
O=C(/C=C/c1cccc(S(=O)(=O)n2ccc3ccncc32)c1)NO | 5.92
O=C(/C=C/c1ccc(S(=O)(=O)n2ccc3ccncc32)cc1)NO | 5.72
O=C(/C=C/c1cccc(S(=O)(=O)n2ccc3ccccc32)c1)NO | 5.61
O=C(/C=C/c1ccc(S(=O)(=O)n2ccc3cccnc32)cc1)NO | 6.00
O=C(/C=C/c1cccc(S(=O)(=O)n2ncc3ccccc32)c1)NO | 5.95
O=C(/C=C/c1cccc(S(=O)(=O)N2CCc3cccnc32)c1)NO | 5.69
O=C(/C=C/c1ccc(S(=O)(=O)n2ncc3ccccc32)cc1)NO | 5.48

Biological target: Histone deacetylase 1 (Homo sapiens, UniProt Q13547)
Test: Inhibition of HDAC1 (unknown origin) using RHKK(Ac) (379 to 382) p53 peptide as substrate by fluorescence assay
Conditions: not given

Histone deacetylase 1, sequence (Q13547 whole entry): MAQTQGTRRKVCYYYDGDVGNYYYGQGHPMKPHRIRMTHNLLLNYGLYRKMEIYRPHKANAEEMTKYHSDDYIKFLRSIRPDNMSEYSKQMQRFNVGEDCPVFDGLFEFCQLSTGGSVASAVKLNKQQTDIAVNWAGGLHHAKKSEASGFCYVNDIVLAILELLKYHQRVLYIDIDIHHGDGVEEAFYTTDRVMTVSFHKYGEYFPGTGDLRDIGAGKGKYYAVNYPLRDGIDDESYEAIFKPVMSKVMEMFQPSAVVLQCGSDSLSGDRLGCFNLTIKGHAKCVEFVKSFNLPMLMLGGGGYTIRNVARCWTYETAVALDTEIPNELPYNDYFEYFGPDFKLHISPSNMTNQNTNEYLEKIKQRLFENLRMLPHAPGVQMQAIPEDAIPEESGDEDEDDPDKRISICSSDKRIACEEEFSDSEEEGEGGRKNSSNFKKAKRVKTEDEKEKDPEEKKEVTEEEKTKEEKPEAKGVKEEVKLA

Compound | pIC50
O=C(/C=C/c1cccc(S(=O)(=O)n2ccc3ccncc32)c1)NO | 5.31

Biological target: T1, Protein deacetylase HDAC6 (Homo sapiens, UniProt Q9UBN7)
T1 sequence (Q9UBN7 whole entry): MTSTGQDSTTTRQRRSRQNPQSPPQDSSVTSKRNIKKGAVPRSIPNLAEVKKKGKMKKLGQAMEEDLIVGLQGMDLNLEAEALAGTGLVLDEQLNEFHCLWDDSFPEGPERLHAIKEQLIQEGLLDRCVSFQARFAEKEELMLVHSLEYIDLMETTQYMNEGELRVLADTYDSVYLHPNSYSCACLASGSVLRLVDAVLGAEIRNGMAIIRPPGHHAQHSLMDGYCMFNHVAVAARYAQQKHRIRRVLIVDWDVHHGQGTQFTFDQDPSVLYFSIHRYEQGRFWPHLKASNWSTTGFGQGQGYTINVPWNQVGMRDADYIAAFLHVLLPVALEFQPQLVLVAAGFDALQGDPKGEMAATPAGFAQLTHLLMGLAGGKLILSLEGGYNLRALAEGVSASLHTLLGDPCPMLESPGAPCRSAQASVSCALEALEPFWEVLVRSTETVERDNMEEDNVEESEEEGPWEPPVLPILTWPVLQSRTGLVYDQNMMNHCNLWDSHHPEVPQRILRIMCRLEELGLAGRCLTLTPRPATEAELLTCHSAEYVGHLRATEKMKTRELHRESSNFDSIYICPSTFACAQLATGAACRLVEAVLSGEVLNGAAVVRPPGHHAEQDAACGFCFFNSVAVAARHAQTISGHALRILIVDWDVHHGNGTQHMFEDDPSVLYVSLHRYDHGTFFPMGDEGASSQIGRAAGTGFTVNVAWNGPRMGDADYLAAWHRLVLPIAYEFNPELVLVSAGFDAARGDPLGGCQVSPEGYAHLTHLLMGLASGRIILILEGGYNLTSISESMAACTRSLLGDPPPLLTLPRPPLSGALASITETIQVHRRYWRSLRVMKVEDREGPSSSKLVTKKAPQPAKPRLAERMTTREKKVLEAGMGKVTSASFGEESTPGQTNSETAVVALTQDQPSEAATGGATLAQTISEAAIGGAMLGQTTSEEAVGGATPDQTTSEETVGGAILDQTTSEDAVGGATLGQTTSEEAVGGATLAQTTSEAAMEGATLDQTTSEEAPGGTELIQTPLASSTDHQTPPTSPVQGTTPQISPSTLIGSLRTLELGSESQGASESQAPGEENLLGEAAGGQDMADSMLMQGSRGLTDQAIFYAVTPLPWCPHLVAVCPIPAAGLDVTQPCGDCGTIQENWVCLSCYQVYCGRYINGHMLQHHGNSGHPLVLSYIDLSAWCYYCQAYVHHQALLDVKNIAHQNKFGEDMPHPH
Test: Inhibition of HDAC6 (unknown origin) using RHKK(Ac) (379 to 382) p53 peptide as substrate by fluorescence assay
Conditions: not given

Compound | pIC50
O=C(/C=C/c1cccc(S(=O)(=O)n2ccc3ccncc32)c1)NO | 6.55

Tested on: A549
Test: Cytotoxicity against human A549 cells by MTT assay
Assay type: functional, cell-based
Conditions: not given

Compound | pIC50
O=C(CCCCCCC(=O)Nc1ccccc1)NO [VORINOSTAT] | 5.81

Tested on: not listed separately
Test: Cytotoxicity against human H460 cells by MTT assay
Assay type: functional, cell-based
Conditions: NCI-H460
In short: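 Antiproliferative IC50 in H460 cells; mean ± SD of at least three independent experiments.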

Compound | pIC50
O=C(/C=C/c1ccc(S(=O)(=O)N2CCc3cccnc32)cc1)NO | 5.70
O=C(/C=C/c1cccc(S(=O)(=O)n2ccc3ccncc32)c1)NO | 6.25
O=C(/C=C/c1ccc(S(=O)(=O)n2ccc3ccncc32)cc1)NO | 5.78
O=C(CCCCCCC(=O)Nc1ccccc1)NO [VORINOSTAT] | 6.09
O=C(/C=C/c1cccc(S(=O)(=O)n2ccc3ccccc32)c1)NO | 5.52
O=C(/C=C/c1ccc(S(=O)(=O)n2ccc3cccnc32)cc1)NO | 6.04
O=C(/C=C/c1cccc(S(=O)(=O)n2ncc3ccccc32)c1)NO | 5.92
O=C(/C=C/c1cccc(S(=O)(=O)N2CCc3cccnc32)c1)NO | 5.74
O=C(/C=C/c1ccc(S(=O)(=O)n2ncc3ccccc32)cc1)NO | 5.55

Tested on: HCT-116
Test: Induction of apoptosis in human HCT116 cells assessed as increase in p53 protein level at 0.1 to 3 uM after 24 hrs by immunoblotting analysis
Assay type: functional, cell-based
Conditions: not given

Compound | Activity
O=C(CCCCCCC(=O)Nc1ccccc1)NO [VORINOSTAT] | inactive

Tested on: PC-3
Test: Cytotoxicity against human PC3 cells by MTT assay
Assay type: functional, cell-based
Conditions: not given

Compound | pIC50
O=C(/C=C/c1ccc(S(=O)(=O)N2CCc3cccnc32)cc1)NO | 5.44
O=C(/C=C/c1cccc(S(=O)(=O)n2ccc3ccncc32)c1)NO | 5.95
O=C(/C=C/c1ccc(S(=O)(=O)n2ccc3ccncc32)cc1)NO | 5.71
O=C(/C=C/c1cccc(S(=O)(=O)n2ccc3ccccc32)c1)NO | 5.40
O=C(/C=C/c1ccc(S(=O)(=O)n2ccc3cccnc32)cc1)NO | 5.91
O=C(/C=C/c1cccc(S(=O)(=O)n2ncc3ccccc32)c1)NO | 5.49
O=C(/C=C/c1cccc(S(=O)(=O)N2CCc3cccnc32)c1)NO | 5.39
O=C(/C=C/c1ccc(S(=O)(=O)n2ncc3ccccc32)cc1)NO | 5.47

Tested on: HCT-116
Test: Induction of apoptosis in human HCT116 cells assessed as accumulation at sub-G1 phase after 24 hrs by propidium iodide staining-based flow cytometric analysis
Assay type: functional, cell-based
Conditions: not given
In short: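 HCT116 cells treated with indicated concentrations for 24 h; DNA content analyzed by flow cytometry for cell cycle distribution and sub-G1 fraction; means of at least three independent experiments.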

Compound | Activity
O=C(CCCCCCC(=O)Nc1ccccc1)NO [VORINOSTAT] | Dose-dependent effect

Tested on: HCT-116
Test: Induction of apoptosis in human HCT116 cells assessed as accumulation at sub-G1 phase at 1 uM by propidium iodide staining-based flow cytometric analysis
Assay type: functional, cell-based
Conditions: TDE = time-dependent effect
In short: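 HCT116 cells exposed to 1 μM compound for varying time intervals; sub-G1 population quantified by flow cytometry.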

Compound | Activity
O=C(CCCCCCC(=O)Nc1ccccc1)NO [VORINOSTAT] | tde

Biological target: Histone deacetylase
Test: Inhibition of HDAC in human HeLa cell nuclear extract using Boc-Lys(Ac)-AMC as substrate after 30 mins by fluorimetric analysis
Assay type: protein assay
Conditions: not given

Compound | IC50
O=C(/C=C/c1ccc(S(=O)(=O)N2CCc3cccnc32)cc1)NO | 850 nM
O=C(/C=C/c1cccc(S(=O)(=O)n2ccc3ccncc32)c1)NO | 480 nM
O=C(/C=C/c1ccc(S(=O)(=O)n2ccc3ccncc32)cc1)NO | 560 nM
O=C(/C=C/c1cccc(S(=O)(=O)n2ccc3ccccc32)c1)NO | 510 nM
O=C(/C=C/c1ccc(S(=O)(=O)n2ccc3cccnc32)cc1)NO | 240 nM
O=C(/C=C/c1cccc(S(=O)(=O)n2ncc3ccccc32)c1)NO | 230 nM
O=C(/C=C/c1cccc(S(=O)(=O)N2CCc3cccnc32)c1)NO | 600 nM
O=C(/C=C/c1ccc(S(=O)(=O)n2ncc3ccccc32)cc1)NO | 500 nM

Tested on: not listed separately
Test: Oral bioavailability in ICR mouse at 10 mg/kg by LC-MS/MS analysis
Assay type: ADME, organism-based
Conditions: in vivo

Compound | bioavailability
O=C(CCCCCCC(=O)Nc1ccccc1)NO [VORINOSTAT] | 8.33%

Tested on: KB
Test: Cytotoxicity against human KB cells by MTT assay
Assay type: functional, cell-based
Conditions: not given

Compound | pIC50
O=C(/C=C/c1ccc(S(=O)(=O)N2CCc3cccnc32)cc1)NO | 5.82
O=C(/C=C/c1cccc(S(=O)(=O)n2ccc3ccncc32)c1)NO | 6.21
O=C(/C=C/c1ccc(S(=O)(=O)n2ccc3ccncc32)cc1)NO | 5.91
O=C(/C=C/c1cccc(S(=O)(=O)n2ccc3ccccc32)c1)NO | 5.53
O=C(/C=C/c1ccc(S(=O)(=O)n2ccc3cccnc32)cc1)NO | 6.06
O=C(/C=C/c1cccc(S(=O)(=O)n2ncc3ccccc32)c1)NO | 5.90
O=C(/C=C/c1cccc(S(=O)(=O)N2CCc3cccnc32)c1)NO | 5.89
O=C(/C=C/c1ccc(S(=O)(=O)n2ncc3ccccc32)cc1)NO | 5.74
